Laboratory results: ChEMBL document CHEMBL3808288, “Identification and in Vivo Evaluation of Liver X Receptor β-Selective Agonists for the Potential Treatment of Alzheimer's Disease” (J Med Chem, 2016)
In brackets after ≈: the same amount, converted by molar mass. Activity calls are given as the source filed them. The calls are words filed in the database; no cut-off is given here.

Experiments:
[1] = system: Rhesus monkey; experiment: Upregulation of CETP in rhesus monkey at 20 mg/kg, po qd for 2 weeks relative to control; assay type: ADME, organism-based; settings: Macaca mulatta, 336 h, read-out: FC
[2] = Cmax in rhesus monkey at 10 mg/kg, po administered for 2 weeks; assay type: ADME, organism-based, Macaca mulatta; design: dose 10 mg/kg, route oral; settings: in vivo
Outline: (§1)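 Cmax was estimated across a 2-week once-daily oral dosing study in rhesus monkeys.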

[3] = system: Mus musculus; experiment: Reversal of hyperlocomotary behavior in Tg2576 transgenic mouse at 50 mg/kg, sc administered as single dose 4 hrs before test by open field test; assay type: functional, organism-based
Outline: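 A single subcutaneous dose was given 4 h before the open-field locomotor test.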

[4] = Half life of compound in rat; assay type: ADME, organism-based; settings: in vivo
[5] = system: Mus musculus; experiment: Toxicity in Tg2576 transgenic mouse assessed as change in liver triglyceride level at 50 mg/kg, sc dosed for 3 weeks; assay type: organism-based; settings: in vivo, 504 h
Outline: (§2)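 12-month-old Tg2576 mice were dosed subcutaneously for three weeks. Brain was assayed for ABCA1 protein, soluble apoE and DEA-soluble Aβ, and plasma and liver were assayed for triglycerides. Groups were compared with vehicle by ANOVA.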

[6] = system: Rhesus monkey; experiment: Increase in lipid level in liver of rhesus monkey at 10 to 20 mg/kg, po qd for 2 weeks; assay type: ADME, organism-based, Macaca mulatta; settings: in vivo, 336 h
[7] = target: T1, Oxysterols receptor LXR-alpha (Homo sapiens) (UniProt Q13133); experiment: (§3) Partial agonist activity at LXRalpha (unknown origin) expressed in human HepG2 cells co-expressing ABCA1 promoter measured after 48 hrs by cell-based transactivation assay
T1 sequence (whole entry): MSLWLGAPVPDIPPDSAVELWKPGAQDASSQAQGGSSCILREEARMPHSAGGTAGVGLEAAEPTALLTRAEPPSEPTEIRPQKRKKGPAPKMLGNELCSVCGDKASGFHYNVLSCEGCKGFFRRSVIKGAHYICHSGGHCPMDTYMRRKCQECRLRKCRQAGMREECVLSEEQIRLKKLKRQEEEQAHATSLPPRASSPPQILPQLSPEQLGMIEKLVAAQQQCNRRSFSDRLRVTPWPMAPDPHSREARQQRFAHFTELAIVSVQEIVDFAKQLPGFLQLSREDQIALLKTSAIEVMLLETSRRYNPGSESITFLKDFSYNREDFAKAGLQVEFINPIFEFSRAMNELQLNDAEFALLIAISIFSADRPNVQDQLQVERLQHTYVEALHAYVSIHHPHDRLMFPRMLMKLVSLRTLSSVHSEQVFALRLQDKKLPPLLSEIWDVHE
Outline: (§4)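 Cell-based transactivation assay using endogenous LXRβ or LXRα. The read-out was EC50 and Emax, with Emax expressed relative to a full agonist control set at 100%.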

[8] = target: T2, Oxysterols receptor LXR-alpha (Homo sapiens, UniProt Q13133); experiment: as §3; outline: as §4
T2 sequence (Q13133 whole entry): T1 sequence (whole entry)

[9] = Protein binding in rhesus monkey plasma; assay type: ADME, cell-free, Macaca mulatta; settings: read-out: PPB (converted)
[10] = Solubility of the compound at pH 2; assay type: physicochemical; settings: buffer
[11] = Ratio of drug uptake in brain to plasma in rat; assay type: ADME, cell-free; settings: brain and plasma, read-out: BPR
[12] = Protein binding in rat plasma; assay type: ADME, cell-free; settings: read-out: PPB (converted)
[13] = target: T1, Oxysterols receptor LXR-alpha (Homo sapiens); experiment: Agonist activity at GST-tagged LXRalpha-LBD (unknown origin) by LanthaScreen TR-FRET liver X receptor coactivator assay T1317
Outline: (§5)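 Cofactor recruitment assay using the ligand binding domains of LXRβ or LXRα. The read-out was EC50 and Emax, with Emax relative to a full agonist control.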

[14] = Volume of distribution at steady state in rat; assay type: ADME, organism-based; settings: in vivo, read-out: Vdss
[15] = Half life of compound in rhesus monkey; assay type: ADME, organism-based, Macaca mulatta; settings: in vivo
[16] = Volume of distribution at steady state in rhesus monkey; assay type: ADME, organism-based, Macaca mulatta; settings: in vivo, read-out: Vdss
[17] = system: Rhesus monkey; experiment: Increase in amyloid beta42 in CSF of rhesus monkey at 20 mg/kg, po administered for 2 weeks; assay type: functional, Macaca mulatta
[18] = system: Rhesus monkey; experiment: Increase in LDL cholesterol level in rhesus monkey at 10 to 20 mg/kg, po qd for 2 weeks; assay type: ADME, organism-based, Macaca mulatta; settings: in vivo, 336 h
Outline: (§6)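 Rhesus monkeys were dosed orally once daily for 2 weeks. LDL and HDL cholesterol were measured in serum at trough after the last dose and compared with baseline serum samples taken before dosing.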

[19] = system: P-gp; experiment: Efflux ratio in MDCK cells expressing rat P-gp assessed as ratio of permeability across basolateral to apical side over apical to basolateral side; assay type: ADME, cell-based, Canis lupus familiaris; settings: dog, MDCK-MDR1
[20] = target: T3, Oxysterols receptor LXR-beta (Homo sapiens, UniProt P55055); experiment: Agonist activity at GST-tagged LXRbeta-LBD (unknown origin) by LanthaScreen TR-FRET liver X receptor coactivator assay; outline: as §5
T3 sequence (P55055 whole entry): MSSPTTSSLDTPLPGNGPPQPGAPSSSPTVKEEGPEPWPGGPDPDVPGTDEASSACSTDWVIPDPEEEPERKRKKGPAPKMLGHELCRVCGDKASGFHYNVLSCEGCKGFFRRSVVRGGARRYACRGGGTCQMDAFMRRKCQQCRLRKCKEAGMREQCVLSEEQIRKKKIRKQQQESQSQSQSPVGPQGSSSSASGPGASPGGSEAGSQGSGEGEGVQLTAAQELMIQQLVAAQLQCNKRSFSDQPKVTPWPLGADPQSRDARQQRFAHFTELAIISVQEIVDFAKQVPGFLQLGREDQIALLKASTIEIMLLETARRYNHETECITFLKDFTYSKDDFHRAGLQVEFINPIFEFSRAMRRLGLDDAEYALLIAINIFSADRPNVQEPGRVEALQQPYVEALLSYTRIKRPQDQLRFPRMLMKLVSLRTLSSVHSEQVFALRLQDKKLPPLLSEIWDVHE

[21] = Cmax in rhesus monkey at 20 mg/kg, po administered for 2 weeks; assay type: ADME, organism-based, Macaca mulatta; design: dose 20 mg/kg, route oral; settings: in vivo; outline: as §1
[22] = system: Mus musculus; experiment: Toxicity in wild-type mouse assessed as effect on locomotary behavior at 50 mg/kg, sc dosed for 16 days mins by open field test; assay type: organism-based; settings: in vivo, 384 h
Outline: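 Wild-type mice were part of a three-week subcutaneous dosing study that also included Tg2576 transgenic mice. Locomotor activity was scored in an open-field arena after 16 days of dosing.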

[23] = system: Rhesus monkey; experiment: Increase in lipid level in serum of rhesus monkey at 10 to 20 mg/kg, po qd for 2 weeks; assay type: ADME, organism-based, Macaca mulatta; settings: in vivo, 336 h
[24] = system: Rhesus monkey; experiment: Decrease in ratio of HDL to LDL level in rhesus monkey plasma at 10 to 20 mg/kg, po qd for 2 weeks; assay type: ADME, organism-based, Macaca mulatta; settings: in vivo, 336 h; outline: as §6
[25] = system: Rhesus monkey; experiment: Increase in hepatic fat content in rhesus monkey at 10 and 20 mg/kg, po qd for 2 weeks by magnetic resonance spectroscopic imaging method relative to vehicle control; assay type: ADME, organism-based, Macaca mulatta; settings: in vivo, 336 h
[26] = Clearance in rhesus monkey; assay type: ADME, organism-based, Macaca mulatta; settings: in vivo
[27] = Oral bioavailability in rhesus monkey; assay type: ADME, organism-based, Macaca mulatta; settings: in vivo
[28] = system: Rhesus monkey; experiment: Increase in amyloid beta40 in CSF of rhesus monkey at 20 mg/kg, po administered for 2 weeks; assay type: functional, Macaca mulatta
[29] = system: Mus musculus; experiment: Activation of LXR in Tg2576 transgenic mouse assessed decrease in DEA-soluble amyloid-beta level in brain at 50 mg/kg, sc dosed for 3 weeks; assay type: functional; settings: 504 h; outline: as §2
[30] = Apparent permeability of compound in MDCK cells; assay type: ADME, cell-based, Canis lupus familiaris; settings: dog
[31] = system: Mus musculus; experiment: Activation of LXR in Tg2576 transgenic mouse assessed increase in brain ABCA1 level at 50 mg/kg, sc dosed for 3 weeks by western blotting method; assay type: functional, organism-based; outline: as §2

For CC(C)[C@@](O)(C(=O)N1CCC(C2CCN(c3ccc(C(=O)N(C)C)c(Cl)c3)CC2)CC1)C(F)(F)F, the fold induction at 20 mg/kg [1] was 2.8, the Cmax [2] was 1 µM and the Activity [3] was “inactive”. The half-life [4] was 2.9 h, the Activity [5] was “Non-toxic” and the Activity [6] was “Non-toxic”. It also gave an Emax [7] of 31%, an EC50 [8] of 830 nM and a fraction unbound [9] of 0.007. The solubility [10] was 205 µM (≈ 106 µg/mL), the Kp [11] was 0.62 and the fraction unbound [12] was 0.018. It also gave an Emax [13] of 49%, a Vd [14] of 8.8 L/kg and a half-life [15] of 2 h. For the same compound, the Vd [16] was 2.7 L/kg, the Activity [17] was 25% and the Activity [18] was “Toxic”. It also gave an efflux ratio [19] of 0.8, an EC50 [20] of 30 nM and a Cmax [21] of 18 µM. For the same compound, the Activity [22] was “Non-toxic”, the Activity [23] was “Non-toxic” and the Activity [24] was “Toxic”. For the same compound, the Activity [25] was “Non-toxic”, the clearance [26] was 18 mL/min/kg and the bioavailability [27] was 77%. It also gave an Activity [28] of 25%, an inhibition in vivo at 50 mg/kg [29] of 28% and a Papp [30] of 24 ×10⁻⁶ cm/s. The Activity [31] was “Active”.
